Bioassay records: PubChem, The Scripps Research Institute Molecular Screening Center
MBD2 DNA inh – MBD2-methylated oligo binding inhibition; Q9UBB5; TR-FRET, MBD2 binding to methylated oligonucleotide; inhibition, % at 4.4 µM; 370,000 tested, 0.31% active; AID 686964; in the data active = inhibition above about 13%
UHRF1 MBD2 ctr – UHRF1 methyl-DNA binding inhibition | Q96T88 | inhibition, % at 4.4 µM | 370,000 tested, 0.75% active | UHRF1 binding to methylated oligo, TR-FRET; in the data active = inhibition above about 21%;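 note: UHRF1 SRA domain binding a hemimethylated CpG hairpin DNA probe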
RBBP9 inh – blocks human serine hydrolase RBBP9; recombinant RBBP9, FP-Rh probe fluorescence polarization; inhibition, % at 7.94 µM; 220,000 tested, 0.2% active; AID 1515;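 active = inhibition above the campaign mean of all tested compounds plus 3 SD, cut at about 14% in these data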
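system = RBBP9 protein | input = RBBP9 at 2.5 µM in dispensed solution, before mixing | measured by = fluorescence polarization (mP), excitation 525 nm, emission 598 nm | incubation = enzyme-compound preincubation 30 min, then probe labeling 45 min, 25 °C | buffer or medium = Tris-NaCl-Pluronic buffer, pH 8.0 | compound = single dose 7.94 µM | also added = FP-Rh probe, 375 nM dispensing solution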
ABHD5 PLIN5 PPI – ABHD5-PLIN5 protein interaction inhibition; Split G. princeps luciferase complementation, luminescence, 4 h; inhibition, % at 4 µM; 360,000 tested, 0.78% active;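 active = inhibition above the mean inhibition across every tested compound plus 3 SD, cut at about 22% in these data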
Target sequence (Q00G26 whole entry, looked up): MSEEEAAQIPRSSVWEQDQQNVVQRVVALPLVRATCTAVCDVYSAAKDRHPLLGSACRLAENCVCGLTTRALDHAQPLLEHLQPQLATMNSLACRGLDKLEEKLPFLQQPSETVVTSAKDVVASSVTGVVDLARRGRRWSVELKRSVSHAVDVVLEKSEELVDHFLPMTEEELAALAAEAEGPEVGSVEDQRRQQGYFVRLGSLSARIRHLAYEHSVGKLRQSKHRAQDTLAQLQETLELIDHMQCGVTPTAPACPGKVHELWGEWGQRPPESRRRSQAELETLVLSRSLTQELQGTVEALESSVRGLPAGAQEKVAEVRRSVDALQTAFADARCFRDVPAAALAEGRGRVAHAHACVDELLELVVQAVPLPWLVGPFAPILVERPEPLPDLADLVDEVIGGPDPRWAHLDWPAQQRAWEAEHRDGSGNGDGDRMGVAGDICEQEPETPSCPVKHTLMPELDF
Target sequence (Q8WTS1 whole entry, looked up): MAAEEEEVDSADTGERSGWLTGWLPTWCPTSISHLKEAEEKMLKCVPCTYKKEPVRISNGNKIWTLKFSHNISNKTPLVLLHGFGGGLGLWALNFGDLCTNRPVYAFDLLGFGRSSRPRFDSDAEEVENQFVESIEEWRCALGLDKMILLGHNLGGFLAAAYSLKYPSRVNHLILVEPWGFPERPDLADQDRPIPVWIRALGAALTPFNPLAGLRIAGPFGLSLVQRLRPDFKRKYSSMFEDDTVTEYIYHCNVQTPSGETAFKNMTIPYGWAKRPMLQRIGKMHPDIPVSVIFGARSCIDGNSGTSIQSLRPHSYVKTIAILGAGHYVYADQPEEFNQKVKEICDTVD
LEDGF integ inh – blocks HIV-1 LEDGF/p75-dependent DNA integration; TR-FRET IN-LEDGF/p75 DNA integration, Eu/Cy5; inhibition, % at 3.7 µM; 370,000 tested, 0.64% active;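 active = inhibition above the screen-wide mean plus 3 SD, cut at about 13% in these data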;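 note: signal is the Cy5 over europium emission ratio at 671 and 618 nm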
PRMT1 FP inh – blocks human protein arginine methyltransferase 1. recombinant PRMT1, activity-based probe fluorescence polarization. AID 652257. Q99873. inhibition, % at 2.79 µM. 370,000 tested, 1.3% active;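 active = inhibition above about 21% made by adding two undisclosed values, limit read from the data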
ABHD5 PLIN5 conf – confirmation of human ABHD5-PLIN5 interaction inhibitors. biochemical ABHD5-PLIN5 interaction, luminescence. shares compounds with ABHD5 PLIN5 PPI. 2,200 tested, 67% active. inhibition, % at 4 µM. AID 651612; in the data active = inhibition above about 23%
HNF4 split-luc – HNF4 split-luciferase signal hit, counter-screen; inhibition, % at 4 µM; 2,200 tested, 77% active; shares compounds with ABHD5 PLIN5 PPI; HNF4 dimerization, luminescence, biochemical;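 active = mean inhibition across replicate wells exceeding the computed hit threshold, cut at about 13% in these data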;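 note: light from luciferase halves that rejoin when HNF4 fusion proteins dimerize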
A number is an active result; i = inactive; nt = no result given. Sampled rows, rich in hits. Any-hit rate of the full collection: about 3.1%.

SMILES | MBD2 DNA inh | UHRF1 MBD2 ctr | RBBP9 inh | ABHD5 PLIN5 PPI | LEDGF integ inh | PRMT1 FP inh | ABHD5 PLIN5 conf | HNF4 split-luc
CC(=O)c1ccc2c(c1)C1C=CCC1C(c1ccncc1)N2 (configuration not stated) | i | i | i | i | i | i | nt | nt
O=C(C1CCN(S(=O)(=O)c2ccc(Cl)cc2)CC1)N1CCC1 | i | i | nt | 51.8 | i | i | i | i
Cc1ccc(CN2C(=O)C3CCCN3c3ccc(S(=O)(=O)N4CCOCC4)cc32)cc1 (configuration not stated) | nt | nt | i | nt | nt | nt | nt | nt
Oc1cccc(-c2nc3ccccc3s2)c1 | i | i | i | i | i | i | nt | nt
O=C(OCc1cn(Cc2ccccc2F)nn1)N1CCCC1 | i | i | nt | nt | i | i | nt | nt
N#CC1c2ccccc2C=CN1C(=O)N(c1ccccc1)c1ccccc1 (configuration not stated) | i | i | nt | 36 | i | i | 32 | 34
C=CCOc1cccc(C(=O)/C=C2/C(=O)Nc3ccccc32)c1 | i | i | nt | 65 | i | i | 80 | 90
CC(C)NC(=O)N[C@H]1C[C@@H]2O[C@H](CO)CC[C@@H]2O[C@@H]1CCc1ccc(-c2ccc(F)cc2)cc1 | i | i | nt | nt | i | i | nt | nt
Cc1ccccc1-c1csc(N)n1 | i | i | nt | i | i | i | nt | nt
Oc1cccc(Nc2nc(N3CCOCC3)nc(N3CCOCC3)n2)c1 | i | i | nt | 25 | i | i | i | 15
Cc1ccccc1Cn1cc(COC(=O)N(C)Cc2ccccc2)nn1 | i | i | nt | nt | i | i | nt | nt
COC(=O)c1ccc(N2C(=O)CC(N(C)CCc3ccc(OC)c(OC)c3)C2=O)cc1 (configuration not stated) | i | i | i | i | i | i | nt | nt
Cc1ccc(C2C(C#N)=C(N)Oc3cc4c(cc32)OCO4)cc1 (configuration not stated) | i | i | i | i | i | i | nt | nt
O=C(CN1CCc2onc(-c3ccc(-n4cc(COc5ccc([N+](=O)[O-])cc5)nn4)cc3)c2C1=O)N1CCOCC1 | i | i | nt | nt | i | i | nt | nt
COC(=O)[C@]12C[C@H](CC(=O)NCc3ccc(OC)c(OC)c3)C(=O)N(CCC3=CCCCC3)C1=C[C@H](C(C)C)O[C@@H]2C1CC1 | i | i | nt | nt | i | i | nt | nt
COc1cc(CNCCc2c[nH]c3ccccc23)ccc1OCc1ccc(F)cc1 | i | i | i | 33 | i | i | i | i
COc1cccc(C(=O)Oc2cc3c4c(c2)C(C)=CC(C)(C)N4C(=O)C3=O)c1 | i | i | i | 33 | i | i | 43 | 46
CCCSc1cc(NCCOC(=O)CCC)c([N+](=O)[O-])c2nonc12 | i | i | i | i | i | i | nt | nt
COc1ccc(OC(=O)N2C/C(=C/c3ccccc3)C(=O)/C(=C\c3ccccc3)C2)cc1 | i | i | nt | 75 | i | i | 104 | 107
CN1[C@@H](Cc2ccccc2)COc2cccc(N3CCSCC3)c2S1(=O)=O | i | i | nt | nt | i | i | nt | nt
Cn1c(Cl)cnc1C1CC(=O)c2cc(Cl)ccc2O1 (configuration not stated) | i | i | i | 32 | i | i | i | 49
COc1cc(/C=C2/CC/C(=C/c3ccc(O)c(OC)c3)C2=O)ccc1O | i | i | i | 24 | i | i | 26 | 32
CN[C@H]1C[C@H]2c3[nH]c4cccc(-c5ccc6c(c5)OCO6)c4c3CCN2C[C@H]1[C@H](C)O | i | i | nt | nt | i | i | nt | nt
O=c1[nH]c(/C=C/c2ccccc2)c([N+](=O)[O-])c(=O)[nH]1 | i | i | nt | 27 | i | i | 73 | 62
CC(C)OP(=O)(O)C(C)NC(=O)OCc1ccccc1 (configuration not stated) | i | i | nt | nt | i | i | nt | nt
SMILES | MBD2 DNA inh | UHRF1 MBD2 ctr | RBBP9 inh | ABHD5 PLIN5 PPI | LEDGF integ inh | PRMT1 FP inh | ABHD5 PLIN5 conf | HNF4 split-luc
Cc1ccccc1CS(=O)(=O)Cc1ccc(C(=O)Nc2cccc(Cl)c2F)o1 | i | i | nt | nt | i | i | nt | nt
CCN(CC(=O)Nc1ccc(NC(C)=O)cc1)C(=O)CSCC(=O)Nc1ccc(C)cc1 | i | i | nt | i | i | i | nt | nt
CCOC(=O)N1C/C(=C\c2ccccc2)C(=O)/C(=C/c2ccccc2)C1 | i | i | i | 69 | i | i | 103 | 108
CCCCCCC=C1CCC(CN2CCCC2)C1=O (configuration not stated) | i | i | nt | 25 | i | i | 84 | 28
COc1cc(C2C(C#N)=C(N)Oc3cc(N)ccc32)cc(OC)c1OC (configuration not stated) | i | i | i | i | i | i | nt | nt
COC(=O)[C@]12C[C@H](CC(=O)N3CCSCC3)C(=O)N(Cc3ccco3)C1=C[C@H](C(C)C)O[C@@H]2C1CC1 | i | i | nt | nt | i | i | nt | nt
O=C(O)c1ccc(Cl)c2c1C1C=CCC1C(c1ccccn1)N2 (configuration not stated) | nt | nt | i | nt | nt | nt | nt | nt
O=C1C=CC(O)(c2cc(=O)c3c(O)cc(O)cc3o2)C=C1 | i | i | i | 89 | i | i | 101 | 106
NC(=O)c1ccccc1N/C=C/C(=O)c1ccc(Cl)cc1 | i | i | i | i | i | i | nt | nt
Cc1occc1CNc1ncnc2ccc(-c3ccc4c(c3)OCO4)cc12 | i | i | nt | nt | i | i | nt | nt
CCCC[C@H]1C2CC(OC(=O)Nc3ccccc3C(F)(F)F)C(C2)[C@H]2CCCCN21 (some centres not stated) | i | i | nt | nt | i | i | nt | nt
Cc1ccc(NC(=O)CCc2nnc3ccc(NCc4ccco4)nn23)cc1F | i | i | nt | i | i | i | nt | nt
CCOC(=O)C(C(=O)OCC)C1OC(=O)c2cc3c(cc21)C(=O)OC3C(C(=O)OCC)C(=O)OCC (configuration not stated) | i | i | i | 32 | i | i | 42 | 28
Cc1ccc(OCC(=O)N2N=C(c3ccc(Cl)cc3)CC2c2ccco2)c([N+](=O)[O-])n1 (configuration not stated) | i | i | i | 24 | i | i | i | 14
COc1ccc(NS(=O)(=O)c2ccc(C)c(C(=O)NCCCN3CCCC3=O)c2)cc1 | i | i | nt | 23 | i | i | i | i
O=C(CCc1ccccc1)N[C@H]1[C@H](OCc2ccccc2)CCC[C@@]12C(=O)N(Cc1ccccc1)c1ccc(-c3ccccn3)cc12 | i | i | nt | nt | i | i | nt | nt
Clc1cccc2c1Sc1ccccc1CC2N1CCNCC1 (configuration not stated) | i | i | i | 31 | i | i | i | i
COC(=O)C1CN(Cc2cn(Cc3ccc(F)cc3)nn2)CCS(=O)(=O)N1Cc1ccccc1 (configuration not stated) | i | i | nt | nt | i | i | nt | nt
COC(=O)C1=C(C)N(Cc2ccccc2C(F)(F)F)C(=NCc2cccc(C(F)(F)F)c2)NC1c1ccc(F)cc1 (configuration not stated) | i | i | nt | nt | i | i | nt | nt
CN(C)CCCN(C(=O)c1ccco1)c1nc2ccc(Br)cc2s1 | i | i | i | 24.7 | i | i | i | i
CC(=O)/C=C1/C(=O)Nc2ccccc21 | i | i | i | 44 | i | i | 71 | 81
C#CCNC(=O)C[C@@H]1C(=O)N(CCc2ccc(Cl)cc2)C2=CCCCC[C@]21C(=O)OC | i | i | nt | nt | i | i | nt | nt
COc1ccc(/C=C/C(=O)c2ccc(C)c([N+](=O)[O-])c2)cc1O | i | i | i | 40.4 | i | i | 80.3 | 72.8
CCN(Cc1ccncc1)Cc1ccc(OC)cc1OC | i | i | nt | 26 | i | i | i | i
